# Compounds with a hit are over-represented: about 2.7% of the library has one in this group of screens.
# 14-3-3 Bad PPI = disrupts binding of bovine 14-3-3 zeta to phospho-Bad peptide; inhibition, % at 21.7 µM; 220,000 compounds, 0.71% hits; P63103; AID 781; TR-FRET 14-3-3zeta/Dy647-pBad peptide displacement, 1 h;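 active means inhibition above about 70%, limit read from the data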;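 further: 0% = full 14-3-3 plus peptide FRET controls and 100% = background without 14-3-3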
# Tb hexokinase = T. brucei hexokinase 1 inhibition. inhibition, % at 10 µM. 220,000 compounds, 0.11% hits. recombinant TbHK1, G6PDH-coupled NADH A340. AID 1430;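 active means inhibition of 50% or more in the single-dose primary screen; inactive means inhibition below 50%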
# Mdm2 ligase inh = Mdm2 E3 ligase (human) inhibition | Q00987 | cell-based MDM2 ubiquitination luciferase reporter, 2 h; 0 = plate control, 100 = twice control, blank-subtracted | signal enhancement, % at 5 µM | 210,000 compounds, 0.11% hits | AID 1230;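 active means signal enhancement of 30% or more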;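 further: luminescence tracks abundance of the self-degrading MDM2-luciferase fusion protein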
#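 Assay system: mammalian cells stably expressing self-ubiquitinating, self-degrading MDM2 E3–luciferase fusion. Quantity: 2000 cells in each well. Medium: DMEM culture medium. Compound dosing: single-point 5 µM. Timing: cell settling 4 h, compound treatment 2 h, both 37 °C. Technique: luciferase luminescence. Read-out basis: percent signal gain over controls, blank-subtracted. Benchmarks: plate controls and plate blanks.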
# Hck Nef HTS = inhibitors of human Hck kinase activated by Nef; P08631; Recombinant Hck-YEEI plus Nef, Z-Lyte FRET kinase assay; inhibition, % at 20 µM; 220,000 compounds, 0.68% hits; AID 463187;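 active means Hck-Nef kinase inhibition above about 50%, limit read from the data; inactive means inhibition below that limit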;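 further: 0% = DMSO with Hck plus Nef and 100% = Hck alone without Nef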
# Wee1 stabilizer = inhibitors of human Wee1 degradation; P30291; HeLa Luc-Wee1K328M stability, luciferase luminescence; 100% = proteasome inhibitor MG132 effect; reporter increase, % at 5 µM; 220,000 compounds, 1.2% hits; AID 1321;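 active means activation above the mean of all tested compounds plus 3 SD, set per screening run, cut at about 8.8% in these data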;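 further: cells exposed to compound for 20 h before luminescence read; 0% = DMSO alone and 100% = MG132 at 30 µM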
# Target sequence (P30291 whole entry K328M): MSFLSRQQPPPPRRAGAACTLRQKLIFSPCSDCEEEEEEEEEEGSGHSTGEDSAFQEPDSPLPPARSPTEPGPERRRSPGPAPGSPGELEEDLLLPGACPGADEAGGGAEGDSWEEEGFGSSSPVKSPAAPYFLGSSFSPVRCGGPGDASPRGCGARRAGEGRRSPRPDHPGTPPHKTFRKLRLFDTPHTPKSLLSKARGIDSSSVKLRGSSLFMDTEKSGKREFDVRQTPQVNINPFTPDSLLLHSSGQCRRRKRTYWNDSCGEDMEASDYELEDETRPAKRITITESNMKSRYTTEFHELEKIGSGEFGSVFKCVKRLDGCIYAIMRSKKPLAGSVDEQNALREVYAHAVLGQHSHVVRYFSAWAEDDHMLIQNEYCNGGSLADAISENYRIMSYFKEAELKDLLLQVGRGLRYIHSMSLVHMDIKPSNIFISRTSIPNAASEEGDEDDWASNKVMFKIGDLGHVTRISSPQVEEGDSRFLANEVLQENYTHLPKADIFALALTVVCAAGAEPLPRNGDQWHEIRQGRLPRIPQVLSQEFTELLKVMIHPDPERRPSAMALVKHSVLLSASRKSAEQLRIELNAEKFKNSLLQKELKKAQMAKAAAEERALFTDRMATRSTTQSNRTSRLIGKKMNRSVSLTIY
# Active calls of the source: *; . = no result shown.
SMILES,14-3-3 Bad PPI,Tb hexokinase,Mdm2 ligase inh,Hck Nef HTS,Wee1 stabilizer
CCCCn1c(N)c(C(=O)OCCOC)c2nc3ccccc3nc21,2.6,-26.3,-7.8,66.4*,-0.1
COc1cccc(N2C(=O)NC(=O)/C(=C/c3ccc4c(c3)Cc3ccccc3-4)C2=O)c1,24.9,-7.9,-9.4,115.5*,-0.9
COc1ccc(CN2C(=O)NC(=O)/C(=C/c3ccc([N+](=O)[O-])s3)C2=O)cc1,8.2,-15.3,-21.2,12.0,-2.9
O=P(c1ccccc1)(c1nc2ccccc2s1)N1CCOCC1 (stereo unspecified),0.4,-4.5,-10.8,-2.9,1.5
O=C(c1cccn2c(=O)c3ccc(Cl)cc3nc12)N1CCC2(CC1)OCCO2,-3.0,-28.8,-14.0,6.4,1.5
COc1ccc(Br)cc1CN1CCN(C(=O)Cc2ccccc2)CC1,86.4*,11.4,-6.5,-22.1,2.3
COc1cc(C=C2C(=O)NC(=O)NC2=O)ccc1OCc1ccc([N+](=O)[O-])cc1,21.1,5.3,-21.8,22.9,11.7*
Clc1ccccc1CN1CCN(c2ccccc2)CC1,83.5*,-1.2,-1.4,-0.6,-1.4
Cc1cc(C=O)c(C)n1C1CC1,-20.1,-3.1,-16.7,21.7,-2.3
CN(C)c1ccc(/C=C2/C(=O)NC(=O)N(Cc3ccco3)C2=O)cc1,-1.1,-19.3,-15.2,0.7,0.8
COc1ccc(CC(=O)N2CCN(C)CC2)cc1OC,73.2*,-1.6,-6.9,0.6,3.4
CCCCCn1c(=O)c(C(=O)Nc2nc3ccccc3[nH]2)c(O)c2ccccc21,-4.2,-29.5,-11.3,15.1,10.1*
O=C(O)c1nonc1-c1nonc1C(=O)O,-1.3,-7.3,-0.4,-0.8,17.9*
CCCCc1ccc2[nH]cc(CCN)c2c1,2.9,9.3,-13.3,0.7,-0.8
CCOC(=O)c1c(NC(=O)C(c2ccccc2)c2ccccc2)sc2c1C1CCN2CC1,79.1*,-7.1,-0.2,-0.6,-0.1
C/C1=C\[C@@H](C)C/C=C/[C@H]2[C@@H]3O[C@]3(C)[C@@H](C)[C@H]3[C@H](Cc4c[nH]c5ccccc45)NC(=O)[C@]32C(=O)/C=C/C(=O)[C@@H]1O,6.5,-6.3,33.4*,3.4,-0.9
CC(C)(C)C(=O)NC1CCSC1=O (stereo unspecified),-7.9,-0.9,1.0,0.5,-1.7
O=C1NC(=S)N(Cc2ccco2)C(=O)/C1=C\c1cccs1,96.7*,80.6*,-6.4,97.5*,-3.1
COc1ccc(CCNCc2ccccn2)cc1OC,75.2*,-3.5,-3.0,8.8,6.2
Cc1ccc(CN2CCCC(C(=O)c3sccc3C)C2)o1 (stereo unspecified),-2.9,-10.1,-13.4,-1.0,1.9
O=c1cccc2n1CC1CC2CN(Cc2cccc(Cl)c2Cl)C1 (stereo unspecified),-1.8,1.9,0.1,-3.0,-0.2
CN(N)N=Nc1nc2c([nH]1)c(=O)n(C)c(=O)n2C,-5.7,-29.7,-2.7,-4.5,0.3
COc1ccc(CC(=O)N2CCN(C)CC2)cc1,9.2,4.4,-1.0,-0.2,1.7
CCN1CCN(Cc2ccc(OC(F)(F)F)cc2)CC1,85.0*,-1.9,-3.1,0.0,5.5
O=C1NC(=O)N(c2ccc3c(c2)OCO3)C(=O)/C1=C\c1ccc(-c2ccccc2C(=O)O)o1,9.4,-35.7,-10.3,44.7,-0.5
SMILES,14-3-3 Bad PPI,Tb hexokinase,Mdm2 ligase inh,Hck Nef HTS,Wee1 stabilizer
CCN1C(=O)C(=C/C=C/c2ccco2)C(=O)N(CC)C1=S,5.9,-0.7,47.0*,11.7,-1.5
CCOC(=O)C1=C(N)Oc2cc(C)oc(=O)c2C12C(=O)N1c3c(cccc32)C(C)=CC1(C)C (stereo unspecified),1.2,-9.0,1.0,0.0,-2.1
O=c1cccc2n1CC1CC2CN(Cc2c(F)cccc2Cl)C1 (stereo unspecified),76.5*,3.9,-8.2,0.3,4.5
CC(C)(C#CCCCCC#CC(C)(C)[N+](C)(C)C)[N+](C)(C)C,-3.1,-5.5,-7.6,14.9,-3.6
CC(C)CCOC(=O)c1c(N)n(CC2CCCO2)c2nc3ccccc3nc12 (stereo unspecified),-16.6,-9.4,-6.8,16.2,10.2*
O=C1NC(=O)N(CCC2=CCCCC2)C(=O)/C1=C\c1cccs1,3.8,38.0,16.7,50.5*,-2.2
CCCCCCOc1ccc(CN2CCN(CC)CC2)cc1,29.8,-0.1,-32.0,0.4,1.1
Cc1cccn2c(=O)c3cc(C(=O)N4CCC5(CC4)OCCO5)n(C)c3nc12,5.9,-25.3,-16.9,54.4*,7.0
CCCCOCCCn1c(N)c(C(=O)OCCOC)c2nc3ccccc3nc21,.,-19.4,-6.9,30.1,-0.5
N#Cc1c(N2CCNCC2)nc(-c2ccco2)c2c1CCCC2,0.0,-48.5,-8.7,67.2*,0.4
Cc1oc(-c2ccc(F)cc2F)nc1CN1C[C@@H]2C[C@@H](C1)c1cccc(=O)n1C2,-6.5,1.6,-4.7,4.4,-2.0
CCC(C)N1CCN(C(=O)Cc2ccccc2)CC1 (stereo unspecified),80.1*,-5.1,.,-21.1,-0.7
Cc1nn(Cc2ccccc2)c(Cl)c1C(=O)OCC(=O)N1CCCC1,-6.1,-1.0,-19.9,-11.5,2.8
C=CCn1c(O)c(N=Nc2c(C)n(C)n(-c3ccccc3)c2=O)c(=O)[nH]c1=S,3.0,-10.2,0.5,1.8,6.8
COc1ccc(-c2cc(=O)c3c(OC)c(OC)c(OC)cc3o2)cc1,11.5,-27.5,-13.9,16.1,9.3*
CC(C)(C)c1cc([N+](=O)[O-])cc(C(C)(C)C)c1O,-7.4,-3.5,1.0,19.7,0.7
Cc1ccc(N2CCN(CCc3ccccc3)CC2)cc1,82.8*,6.7,-10.2,-1.5,1.3
CCCCCc1nc2ccccc2c(=O)n1-c1ccc(Cl)cc1[N+](=O)[O-],9.5,1.6,-26.3,-1.3,-2.8
COc1ccc(CN2CCN(C(=O)Cc3ccccc3)CC2)c(OC)c1,47.2,-3.6,-12.9,-21.9,1.4
CCN(CC)C(=O)c1ccc(NC(=O)c2cccc(F)c2)cc1,-7.0,-6.4,-14.9,6.0,8.8*
CCOC(=O)C1=C(N)Oc2cc(C)oc(=O)c2C12C(=O)N1c3c(cccc32)C(C)CC1(C)C (stereo unspecified),70.3*,-4.4,-5.7,-0.5,1.2
CCC1(CC)C(=N)N(C)C(=O)NC1=O,-13.3,9.7,3.1,4.0,-2.3
COc1ccc(N2C(=O)CC(N3CCC(n4c(=O)[nH]c5ccccc54)CC3)C2=O)cc1 (stereo unspecified),-9.6,-3.3,-12.5,0.1,0.1
CN(C)[C@@H]1C(=O)C(C(N)=O)=C(O)[C@@]2(O)C(=O)C3=C(O)c4c(O)cccc4[C@@](C)(O)[C@H]3[C@H](O)[C@@H]12,89.3*,-1.6,.,8.7,-2.5
CN(C)c1ccc(CN2CC=C(c3ccc(F)cc3)CC2)cc1,73.2*,7.6,-14.1,1.4,2.7
COc1cccc(N2CCN(Cc3cccc(Cl)c3)CC2)c1,79.8*,2.5,-9.8,3.8,0.5

# Assay outcomes deposited in PubChem BioAssay by several laboratories.
